The record followed here is BindingDB's records for doi:10.1021/jm0504454 (Sapienza University of Rome, 2005).

In general, IC50 refers to the point on the concentration scale where inhibition reaches its midpoint. Read a high IC50 as a need for much substance.

Sequence of RNA-directed RNA polymerase (O39930 whole entry): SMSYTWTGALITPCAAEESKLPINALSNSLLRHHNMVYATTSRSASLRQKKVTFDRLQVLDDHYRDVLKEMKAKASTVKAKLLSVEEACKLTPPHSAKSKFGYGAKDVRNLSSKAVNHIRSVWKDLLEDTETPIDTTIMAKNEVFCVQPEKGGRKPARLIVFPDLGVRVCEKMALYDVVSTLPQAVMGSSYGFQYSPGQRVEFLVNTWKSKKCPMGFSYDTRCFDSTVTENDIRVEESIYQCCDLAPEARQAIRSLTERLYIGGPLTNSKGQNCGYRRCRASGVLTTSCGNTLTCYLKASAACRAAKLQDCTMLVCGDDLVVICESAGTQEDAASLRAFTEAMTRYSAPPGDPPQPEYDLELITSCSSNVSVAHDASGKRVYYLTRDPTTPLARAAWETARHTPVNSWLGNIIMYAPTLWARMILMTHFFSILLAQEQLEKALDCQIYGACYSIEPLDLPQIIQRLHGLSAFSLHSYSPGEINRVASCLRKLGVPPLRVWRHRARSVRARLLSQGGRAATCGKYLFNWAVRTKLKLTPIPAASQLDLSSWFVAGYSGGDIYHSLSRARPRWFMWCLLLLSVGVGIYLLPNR

In this test the target is RNA-directed RNA polymerase (UniProt O39930). In words: Inhibitory concentration against NS5B HCV polymerase using [alpha-32P]UTP as radioligand (30 degree C for 2 h, at pH 7.5 with Tris-HCl buffer). An outline of the steps:
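Recombinant HCV RdRp (1 nM) in 20 mM Tris-HCl pH 7.5, 5 mM MgCl2, 1 mM DTT, 1 mM EDTA, RNase inhibitor, 50 µg/mL actinomycin D, 10 µg/mL RNA template, 0.5 mM ATP/CTP/GTP, [α-32P]UTP, limiting nucleotide 10 µM. 30 °C, 2 h; proteinase K stop, extraction, urea-PAGE, phosphorimaging. IC50s rescaled by a reference inhibitor's measured/literature IC50 ratio.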
On to `O=C(O)C(=O)CC(=O)c1ccco1`, for which the IC50 stood at 50 µM.
The same measure for `Cc1ccc(Cn2cccc2C=CC(=O)CC(=O)C(=O)O)cc1`: 28 µM; for `COc1ccc(Cn2cccc2C=CC(=O)CC(=O)C(=O)O)cc1`: 16 µM.
The same measure for `O=C(O)C(=O)CC(=O)c1cccc(-c2ccccc2)c1`: 28 µM; for `O=C(O)C(=O)CC(=O)c1cccc(Oc2ccccc2)c1`: 19 µM; for `O=C(O)C(=O)CC(=O)c1cccn1Cc1ccc2ccccc2c1` [(Z)-2-Hydroxy-4-(1-naphthalen-2-ylmethyl-1H-pyrrol-2-yl)-4-oxo-but-2-enoic acid]: 13 µM.
The same measure for `O=C(O)C(=O)CC(=O)c1cccn1Cc1ccc(O)cc1` [(Z)-2-Hydroxy-4-[1-(4-hydroxy-benzyl)-1H-pyrrol-2-yl]-4-oxo-but-2-enoic acid]: 13 µM; for `O=C(O)C(=O)CC(=O)c1cccc(NC(=O)C(=O)O)c1` [(Z)-2-Hydroxy-4-[3-(oxalyl-amino)-phenyl]-4-oxo-but-2-enoic acid]: 19 µM.
On to `O=C(O)C(=O)CC(=O)c1ccc(N2CCCCC2)s1` [(Z)-2-Hydroxy-4-oxo-4-(5-piperidin-1-yl-thiophen-2-yl)-but-2-enoic acid], for which the IC50 came out at 8.2 µM.
As for `O=C(O)C(=O)CC(=O)c1cccc(OCc2cccc(Oc3ccccc3)c2)c1` [(Z)-2-Hydroxy-4-oxo-4-[3-(3-phenoxy-benzyloxy)-phenyl]-but-2-enoic acid], the figure is 50 µM; as for `Cc1cc(C)c(C(=O)CC(=O)C(=O)O)s1` [(Z)-4-(3,5-Dimethyl-thiophen-2-yl)-2-hydroxy-4-oxo-but-2-enoic acid], 8.2 µM.
The same measure for `N#CCCCCn1cccc1C(=O)CC(=O)C(=O)O` [(Z)-4-[1-(4-Cyano-butyl)-1H-pyrrol-2-yl]-2-hydroxy-4-oxo-but-2-enoic acid]: 13 µM; for `O=C(O)C(=O)CC(=O)c1cc(I)cn1Cc1ccc(F)cc1` [(Z)-4-[1-(4-Fluoro-benzyl)-4-iodo-1H-pyrrol-2-yl]-2-hydroxy-4-oxo-but-2-enoic acid]: 18 µM; for `O=C(O)C(=O)CC(=O)c1ccsc1Cc1ccc(F)cc1` [(Z)-4-[2-(4-Fluoro-benzyl)-thiophen-3-yl]-2-hydroxy-4-oxo-but-2-enoic acid]: 18 µM.
As for `N#Cc1cccc(Cl)c1COc1cc(O)cc(C(=O)CC(=O)C(=O)O)c1` [(Z)-4-[3-(2-Chloro-6-cyano-benzyloxy)-5-hydroxy-phenyl]-2-hydroxy-4-oxo-but-2-enoic acid], the IC50 was determined as 0.1 µM.
As for `O=C(O)C(=O)CC(=O)c1cccc(OCc2ccc(-c3ccccc3)cc2)c1` [(Z)-4-[3-(Biphenyl-4-ylmethoxy)-phenyl]-2-hydroxy-4-oxo-but-2-enoic acid], the figure is 50 µM; as for `O=C(C=Cc1c[nH]c2ccc(Cl)cc12)CC(=O)C(=O)O` [(Z)-6-((E)-5-Chloro-1H-indol-3-yl)-2-hydroxy-4-oxo-hexa-2,5-dienoic acid], 18 µM; as for `O=C(C=Cc1cccn1Cc1cccc(F)c1)CC(=O)C(=O)O` [(Z)-6-[1-(3-Fluoro-benzyl)-1H-pyrrol-2-yl]-2-hydroxy-4-oxo-hexa-2,5-dienoic acid], 18 µM.
The same measure for `Cc1ccccc1Cn1cccc1C=CC(=O)CC(=O)C(=O)O` [(Z)-6-[1-((E)-obenzyl)-1H-Pyrrol-2-yl]-2-hydroxy-4-oxo-hexa-2,5-dienoic acid]: 18 µM; for `Cn1cc(C(=O)c2ccc(F)cc2)cc1C=CC(=O)CC(=O)C(=O)O` [(Z)-6-[4-(4-Fluoro-benzoyl)-1-methyl-1H-pyrrol-2-yl]-2-hydroxy-4-oxo-hexa-2,5-dienoic acid]: 16 µM.
